Compound activity: PubChem, several laboratories
The list is not random: actives were taken first. Their share in the collection is about 5.7%.
CSC inhib – cancer stem cell viability inhibitors, primary screen, luminescence | cancer stem cell-like cells viability | inhibition, % at 7.5 µM | 1.1% of 300,000 active | AID 2717, 2010; in the data active = inhibition above about 75%; inconclusive = no clear call, values can overlap the other calls; tested in HMLE shEcad cells
T cruzi inh – inhibitors of intracellular T. cruzi growth, primary screen, luminescence, NIH3T3 host cells; AID 1885, 2009; 1.4% of 300,000 active; T. cruzi beta-gal in NIH3T3, 90 h; inhibition, % (no concentration beside the values);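 active = mean inhibition across valid replicates above about 55%, limit read from the data; inconclusive = mean below that limit but half or more replicates reach it; inactive = mean below it, under half of replicates reach it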;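 also: signal also drops with host cell toxicity which is not excluded here; 0% = plate median of DMSO wells and 100% = zero luminescence signal; higher percent means less beta-gal luminescence so fewer parasites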
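Read-out: Parasite load inhibition, % | Test system: Mouse NIH/3T3 fibroblasts infected with β-gal-expressing T. cruzi Tulahuen C4 | Amount: 5,000 cells/well | Medium: DMEM, 2% fetal bovine serum | Signal: GalScreen β-gal luminescence, detergent lysis, 60 min | Timing: 3 h attach, ≥90 h co-culture | Also added: Tulahuen C4 trypomastigotes, 5000/well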
SKKanGAS inh – S. pyogenes SKKanGAS growth inhibitors in kanamycin, primary screen, streptokinase expression inhibitor project, SKKanGAS strain, BacTiter-Glo luminescence; 6 h; inhibition, % at 7.5 µM; 1.3% of 300,000 active; AID 1662, 2009;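 active = mean replicate score, as percent of positive control median, at least 50; inconclusive = mean below 50 but one replicate at or above 50; inactive = mean and every replicate below 50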;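 also: strain carries kanamycin resistance gene driven by streptokinase promoter and grows in 40 µg/ml kanamycin; loss of luminescence reflects streptokinase promoter inhibition or plain growth inhibition; 0% = median of DMSO wells and 100% = positive control at its reference dose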
Beta cell apopt – inhibitors of cytokine-induced beta cell apoptosis, primary screen, luminescence | INS-1E cytokine-induced death, ATP luminescence, 48 h; percent of positive-control rescue, neutral wells zero | protection from apoptosis, % (concentration not given with the values) | 0.8% of 300,000 active | AID 435005, 2010;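 active = Every replicate reaches about 75%, or at least half do and their mean reaches it too, limit read from the data; inconclusive = At least half of replicates reach the limit but their mean does not; inactive = Under half of replicates reach the limit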;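 also: 0% = cytokine-treated negative control wells and 100% = positive control rescue; higher means more ATP so stronger rescue from cytokine killing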
Mdm2-MdmX inh – inhibitors of human Mdm2-MdmX association, primary screen, cell-based, luminescence, split luciferase, SaOS-2, uHTS; Protein Mdm4 (Homo sapiens) + E3 ubiquitin-protein ligase Mdm2 (Homo sapiens), …; SaOS-2 split-luciferase Mdm2/MdmX complementation; inhibition, % at 8 µM; 3% of 330,000 active;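 active = inhibition of at least 50% at 8 µM in the primary screen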
Target sequence (O15151 whole entry, looked up): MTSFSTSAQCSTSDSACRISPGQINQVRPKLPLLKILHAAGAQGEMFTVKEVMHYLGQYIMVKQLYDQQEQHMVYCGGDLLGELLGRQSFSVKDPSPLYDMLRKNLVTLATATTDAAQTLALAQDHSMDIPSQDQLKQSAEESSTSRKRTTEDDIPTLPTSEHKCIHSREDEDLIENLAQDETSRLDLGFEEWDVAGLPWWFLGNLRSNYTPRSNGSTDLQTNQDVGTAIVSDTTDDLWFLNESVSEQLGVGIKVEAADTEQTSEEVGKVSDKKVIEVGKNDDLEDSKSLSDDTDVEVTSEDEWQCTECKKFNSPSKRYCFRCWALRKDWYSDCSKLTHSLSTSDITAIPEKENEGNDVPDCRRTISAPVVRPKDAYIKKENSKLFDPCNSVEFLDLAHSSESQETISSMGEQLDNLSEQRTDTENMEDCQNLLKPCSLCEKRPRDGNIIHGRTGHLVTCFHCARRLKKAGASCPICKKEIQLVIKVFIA
Target sequence (Q00987 whole entry, looked up): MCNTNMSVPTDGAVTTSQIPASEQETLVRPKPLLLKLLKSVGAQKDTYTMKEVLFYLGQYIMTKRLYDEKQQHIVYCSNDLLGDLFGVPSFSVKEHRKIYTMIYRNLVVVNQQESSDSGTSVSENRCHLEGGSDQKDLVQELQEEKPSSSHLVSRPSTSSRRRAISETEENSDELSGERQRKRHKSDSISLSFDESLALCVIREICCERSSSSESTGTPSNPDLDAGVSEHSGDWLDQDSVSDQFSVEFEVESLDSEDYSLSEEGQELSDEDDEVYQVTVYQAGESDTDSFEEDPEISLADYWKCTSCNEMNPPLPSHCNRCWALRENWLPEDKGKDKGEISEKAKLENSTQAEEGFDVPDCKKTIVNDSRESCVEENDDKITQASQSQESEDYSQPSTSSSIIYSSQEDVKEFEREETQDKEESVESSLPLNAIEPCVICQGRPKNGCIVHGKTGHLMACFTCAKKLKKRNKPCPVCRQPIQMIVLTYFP
Calb FLC – C. albicans growth inhibition with fluconazole, primary screen, CaCi-2 strain, Alamar Blue fluorescence; growth inhibition, % (concentration not given with the values); AID 1979, 2009; 0.57% of 300,000 active; C. albicans CaCi-2 (fluconazole-resistant clinical isolate) + fluconazole, 48 h;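 active = growth inhibition above about 58% in most replicates, limit read from the data, passing the limit was not always enough; inconclusive = exactly half the replicates above a set limit; inactive = most replicates below a set limit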;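 also: all wells also contain fluconazole at 8 µg/ml as a sub-toxic cotreatment; 0% = median of DMSO wells and 100% = median of geldanamycin control wells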
Mdm2 MdmX conf – Mdm2-MdmX complex disruptors, retested hits, confirmation, luminescence, single concentration; shares compounds with Mdm2-MdmX inh; Mdm2-MdmX binding, luminescent assay; inhibition, % at 8 µM; 55% of 10,000 active; in the data active = inhibition above about 40%
FLuc counter – full-length luciferase signal inhibition, confirmation, counter-screen for Mdm2/MdmX interaction inhibitor project, cell-based, single concentration, SaOS-2. shares compounds with Mdm2-MdmX inh. SaOS-2 full-length luciferase counterscreen, luminescence. inhibition, % at 8 µM. 77% of 6,200 active;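 active = mean inhibition at 8 µM reaching about 37%, which flags the compound as non-specific, limit read from the data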;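 also: p53-null SaOS-2 cells with luciferase driven by a doxycycline-inducible promoter; compound on cells about two nights before reading with doxycycline added after day one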
* hit, by the source's call; ? = inconclusive; . = no result given.

SMILES | CSC inhib | T cruzi inh | SKKanGAS inh | Beta cell apopt | Mdm2-MdmX inh | Calb FLC | Mdm2 MdmX conf | FLuc counter
Cc1ccc(C(=O)Nc2cccc(C(F)(F)F)c2)cc1NC(=O)c1c[nH]c2cc(C(F)(F)F)ccc2c1=O | -4 | . | . | -10 | 27 | . | . | .
COc1ccc(NC(=O)C(OC(=O)c2cnccn2)c2ccccc2)cc1Cl (stereo not drawn) | . | -4 | 8 | 6 | 8 | -7 | . | .
O=C(NS(=O)(=O)Oc1ccccc1F)OC[C@@H]1CCCN2CCCCC12 (stereo partly drawn) | . | 1 | 4 | -5 | 5 | -2 | . | .
CCn1cc([N+](=O)[O-])c(C(=O)Nc2nc(-c3ccc(C)cc3)c(C)s2)n1 | 102* | 4 | 22 | -19 | 55* | ? | 32 | .
COC(=O)CCCn1nc(NC(=O)COc2ccc(F)cc2)cc1C | -6 | -7 | 6 | -3 | -11 | -9 | . | .
O=C(c1ccccc1)c1ccc(OCCOCCN2CCN(Cc3ccccc3)CC2)cc1 | 24 | 51 | -4 | 0 | 15 | -18 | . | .
Oc1ccc(C[C@@H]2CNCCN2CCCCC2CCCCC2)cc1 | 45 | 11 | 9 | 2 | 57* | -2 | 16 | .
COC(=O)c1c(NC(=S)NN2CCN(C)CC2)sc2c1CCC(C)C2 (stereo not drawn) | 104* | 31 | 31 | 3 | 91* | -16 | 36 | .
CCOc1cccc(C(=O)Nc2cccc(-c3nnc(-c4ccc(C)cc4)o3)c2)c1 | 69 | 3 | -6 | 13 | 84* | -2 | 8 | .
Cc1cc(OCC(=O)N2CCN(c3ccccc3)CC2)c2c(C)c(C)c(=O)oc2c1 | -8 | -3 | -9 | 4 | 64* | 2 | 67* | 87*
O=C(Nc1ccccc1NC(=O)c1c(F)c(F)c(F)c(F)c1F)c1c(F)c(F)c(F)c(F)c1F | 10 | -6 | 2 | 0 | 54* | 12 | 32 | 41*
Cc1nn(C)cc1C1C2=C(CC(C)(C)CC2=O)OC2=C1C(=O)CC(C)(C)C2 | -12 | 0 | 1 | -2 | -7 | 0 | . | .
Cc1ccc2nc(NC(=O)c3cccc(-c4cc5ccccc5oc4=O)c3)sc2c1 | 99* | 64* | 3 | 56 | 81* | 1 | 68* | 105*
CC12CCC(=O)N1C(C(=O)N1CCN(S(=O)(=O)c3cccc(C(F)(F)F)c3)CC1)CS2 (stereo not drawn) | 7 | 0 | 17 | 1 | -15 | -2 | . | .
CCOC(=O)C1=C(C)N=c2s/c(=C/c3cccc([N+](=O)[O-])c3O)c(=O)n2C1c1cc(OC)c(OC)c(OC)c1 (stereo not drawn) | 9 | -5 | 27 | -3 | 52* | -5 | 9 | .
CC(C)C1C(C#N)=C(N)Oc2n[nH]c(-c3ccc4ccccc4c3)c21 (stereo not drawn) | 17 | -29 | 24 | 11 | 57* | 6 | 63* | 50*
O=c1[nH]snc1N1CCOCC1 | -7 | -10 | . | -4 | -11 | 13 | . | .
CCCCn1c(N)c(N(CC(C)C)C(=O)c2cc(C)oc2C)c(=O)[nH]c1=O | -7 | -7 | 21 | . | -23 | 0 | . | .
C[C@@]12C(=O)Nc3cc(Cl)ccc3C(=O)N1[C@H]1c3cc(Cl)ccc3OC[C@@H]1[C@@H]2c1ccccc1 | . | . | . | -3 | 61* | . | 26 | .
CCN(CC)C(=O)CSC(Nc1ccc(F)cc1)=C(C#N)C#N | -1 | -8 | 24 | -5 | -1 | -6 | . | .
COc1ccccc1N1CCN(C(=O)c2sc3nc(C)nc(N4CCN(c5ccccn5)CC4)c3c2C)CC1 | 14 | 21 | 27 | -3 | 76* | 2 | 71* | 38*
Oc1ccc(-c2[nH]ncc2-c2ccc(Br)cc2)c(O)c1 | 12 | -9 | -5 | 3 | 56* | 7 | 20 | .
COC(=O)C1=C(CN2CCCc3ccccc32)NC(=O)NC1c1ccc(F)cc1 (stereo not drawn) | -1 | 4 | 20 | -4 | 70* | 0 | 72* | 38*
CCOc1cccc(/C=C/c2ccc3cccc(O)c3n2)c1O | 57 | 38 | 107* | 36 | 67* | -4 | -36 | .
COc1cccc(/C=N/NC(=O)c2[nH]nc3c2CCc2ccccc2-3)c1 | 37 | 10 | 18 | 39 | 56* | -7 | 61* | 44*
SMILES | CSC inhib | T cruzi inh | SKKanGAS inh | Beta cell apopt | Mdm2-MdmX inh | Calb FLC | Mdm2 MdmX conf | FLuc counter
CCCC(=O)Nc1nc(-c2ccc3c(c2)CCN3S(C)(=O)=O)cs1 | . | 2 | 13 | . | -6 | -5 | . | .
C=CCC[C@H](Cc1ccc(F)cc1)C(=O)OC[C@@H](Cc1c[nH]c2ccccc12)NC(=O)[C@@H](CC=C)CC(=O)N[C@@H](CO)Cc1ccccc1 | 15 | . | . | 13 | 45 | . | . | .
CC(=O)N1CCN(C(=O)COC(=O)COc2c(C)cc(C)cc2C)CC1 | . | . | . | -2 | 13 | . | . | .
Cn1c(=O)c2c(nc(NCc3ccco3)n2C)n(C)c1=O | -13 | -5 | -2 | 2 | 20 | 6 | . | .
CC(C)CCNC(=O)c1nn(Cc2ccccc2)c(=O)c2ccccc12 | 2 | 8 | 11 | -1 | -9 | 2 | . | .
O=c1c(Cl)c(NCc2ccco2)cnn1C12CC3CC(CC(C3)C1)C2 | -2 | 12 | -5 | 2 | 15 | -26 | . | .
CC(OC(=O)c1ccc(Cl)nc1)C(=O)Nc1ccc2c(c1)OCO2 (stereo not drawn) | . | . | . | 4 | 5 | . | . | .
O=C(Nc1cc(Cl)ccc1N1CCOCC1)c1ccc(N2CCCCC2)c([N+](=O)[O-])c1 | 71 | 22 | -4 | -7 | 36 | 2 | . | .
S=C(Nc1ccccc1Cl)N(Cc1cccnc1)Cc1ccco1 | . | 38 | -2 | -4 | 9 | -7 | . | .
C[n+]1c2n(c3ccccc31)N=C(c1cc(C(C)(C)C)c(O)c(C(C)(C)C)c1)CS2 | -14 | 61* | 22 | 107* | 78* | 9 | 75* | 38*
CCc1ccc(NC(=O)CSc2nc3ccccc3c(=O)n2CCCC(=O)N2CCCC2)cc1 | 40 | 3 | 3 | . | 52* | 3 | 49* | 42*
Cc1nn(-c2cc(N3CCCCCC3)ccc2[N+](=O)[O-])c(=O)c2ccccc12 | -8 | 25 | 12 | -8 | 1 | -5 | . | .
Cc1c(CCC(=O)NCCCN2CCCC2=O)c(=O)oc2c(C)c(O)ccc12 | -2 | -4 | 3 | 0 | -1 | 0 | . | .
Cc1ccc(C(=O)N/N=C/c2ccc(-c3cccc(Cl)c3)o2)cn1 | 39 | 3 | 31 | -2 | 20 | 12 | . | .
COc1ccc(S(=O)(=O)NCC(=O)N(CC2CCCO2)C(C(=O)NC2CCCC2)C(C)C)cc1 (stereo not drawn) | -1 | 5 | -4 | -1 | -4 | -12 | . | .
COc1cc2nc(Nc3ccc(C)c(C)c3)nc(N)c2cc1OC | 9 | 56* | -5 | 6 | 87* | -11 | 18 | .
